Reference: ChEMBL document CHEMBL1641508, “Effect of structurally constrained oxime-ether linker on PPAR subtype selectivity: Discovery of a novel and potent series of PPAR-pan agonists” (Bioorg Med Chem, 2011)
The source made the active and inactive calls. No cut-off for these calls is given here.

Tests used:
[1] = target: T1, Peroxisome proliferator-activated receptor alpha (Homo sapiens) (UniProt Q07869); assay: Agonist activity at human PPARalpha expressed in HepG2 cells co-transfected with PPRE3-TK-luc assessed as beta-galactosidase activity after 20 to 22 hrs by luciferase based transactivation assay relative to WY-14643; type: functional, cell-based
T1 sequence (whole entry): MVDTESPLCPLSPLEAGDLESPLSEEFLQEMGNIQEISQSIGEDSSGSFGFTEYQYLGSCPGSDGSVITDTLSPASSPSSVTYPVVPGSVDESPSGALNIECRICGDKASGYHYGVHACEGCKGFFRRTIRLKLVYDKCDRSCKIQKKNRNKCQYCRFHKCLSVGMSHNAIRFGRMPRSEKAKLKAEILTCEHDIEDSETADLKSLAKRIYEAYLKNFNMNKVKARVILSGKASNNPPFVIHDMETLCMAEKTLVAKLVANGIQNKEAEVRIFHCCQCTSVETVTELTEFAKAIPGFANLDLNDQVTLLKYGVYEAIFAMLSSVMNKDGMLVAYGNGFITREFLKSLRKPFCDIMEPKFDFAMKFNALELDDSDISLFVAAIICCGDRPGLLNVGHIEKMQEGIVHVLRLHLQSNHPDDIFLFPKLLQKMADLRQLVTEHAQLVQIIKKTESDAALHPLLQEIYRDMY
Summary of the method: (§1)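 HepG2 (MEM, 10% FBS, NEAA, pyruvate, pen/strep) seeded 400,000 cells/well, transfected (Superfect) with pSG5 vector carrying full-length hPPAR cDNA plus PPRE3-TK-luc; 3 h at 37 °C, 5% CO2, then ligand-containing medium added, 20–22 h.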

[2] = target: T2, Peroxisome proliferator-activated receptor delta (Homo sapiens) (UniProt Q03181); assay: Agonist activity at human PPARdelta expressed in HepG2 cells co-transfected with PPRE3-TK-luc assessed as beta-galactosidase activity after 20 to 22 hrs by luciferase based transactivation assay relative to GW-501516; type: functional, cell-based; summary of the method: as §1
T2 sequence (whole entry): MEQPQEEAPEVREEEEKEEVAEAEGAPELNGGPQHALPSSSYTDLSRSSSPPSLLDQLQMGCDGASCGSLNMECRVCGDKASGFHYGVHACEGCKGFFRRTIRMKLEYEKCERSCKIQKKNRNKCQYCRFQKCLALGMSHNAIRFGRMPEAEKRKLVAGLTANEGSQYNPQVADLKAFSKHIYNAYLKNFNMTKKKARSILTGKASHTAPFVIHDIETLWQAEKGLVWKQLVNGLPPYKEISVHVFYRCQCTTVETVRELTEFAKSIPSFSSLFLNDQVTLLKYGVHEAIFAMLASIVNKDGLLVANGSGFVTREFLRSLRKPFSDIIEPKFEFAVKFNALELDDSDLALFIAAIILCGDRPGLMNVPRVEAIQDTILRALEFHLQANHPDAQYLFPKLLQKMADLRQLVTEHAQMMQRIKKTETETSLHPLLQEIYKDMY

[3] = target: T3, Peroxisome proliferator-activated receptor delta (Homo sapiens, UniProt Q03181); assay: Agonist activity at human PPARdelta expressed in HepG2 cells co-transfected with PPRE3-TK-luc assessed as beta-galactosidase activity after 20 to 22 hrs by luciferase based transactivation assay; type: functional, cell-based
T3 sequence (Q03181 whole entry): T2 sequence (whole entry)

[4] = target: T4, Peroxisome proliferator-activated receptor gamma (Homo sapiens, UniProt P37231); type: functional, cell-based, HepG2
T4 sequence (P37231 whole entry): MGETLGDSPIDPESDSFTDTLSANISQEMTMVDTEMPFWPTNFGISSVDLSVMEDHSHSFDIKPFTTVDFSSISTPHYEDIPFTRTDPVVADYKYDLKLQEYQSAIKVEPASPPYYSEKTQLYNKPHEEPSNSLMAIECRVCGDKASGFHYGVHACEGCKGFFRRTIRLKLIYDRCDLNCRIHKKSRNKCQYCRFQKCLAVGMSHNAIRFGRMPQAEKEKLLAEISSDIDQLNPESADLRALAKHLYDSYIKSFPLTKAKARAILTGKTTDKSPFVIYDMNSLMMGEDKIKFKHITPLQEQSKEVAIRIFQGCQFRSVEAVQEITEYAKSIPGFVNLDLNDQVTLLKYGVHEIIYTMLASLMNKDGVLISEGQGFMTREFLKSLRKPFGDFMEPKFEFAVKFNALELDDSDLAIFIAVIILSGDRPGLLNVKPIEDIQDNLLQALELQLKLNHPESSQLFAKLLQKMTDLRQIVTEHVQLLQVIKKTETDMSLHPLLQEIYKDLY

[5] = target: T5, Peroxisome proliferator-activated receptor alpha (Homo sapiens, UniProt Q07869); assay: Agonist activity at human PPARalpha expressed in HepG2 cells co-transfected with PPRE3-TK-luc assessed as beta-galactosidase activity after 20 to 22 hrs by luciferase based transactivation assay; type: functional, cell-based
T5 sequence (Q07869 whole entry): T1 sequence (whole entry)

[6] = test system: Mus musculus; assay: Antihyperlipidemic activity in db/db mouse assessed as reduction of serum triglyceride level at 10 mg/kg, po qd for 14 days relative to control; type: functional; parameters: scale not given: the % may be the effect or the level left
Summary of the method: (§2)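 Male db/db mice, 12–14 weeks, 30–40 g, tail-bled before the study. Groups of six were matched for plasma glucose, TG and TC. Dosing was oral once daily for 14 days, with vehicle 0.5% methylcellulose in water, and mice were fed ad libitum. About 1 h after the last dose, mice were tail-bled and serum/plasma glucose and TG measured. Values are % change versus vehicle-treated mice, mean ± SD (n = 6).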

[7] = test system: Syrian golden hamster; assay: Antihyperlipidemic activity in high fat-high cholesterol-fructose fed hamster assessed as increase of serum HDL-cholesterol level at 10 mg/kg, po qd for 14 days; type: functional, organism-based; parameters: dose 10 mg/kg; conditions: Mesocricetus auratus
[8] = test system: Mus musculus; assay: Antihyperglycemic activity in db/db mouse assessed as reduction of serum glucose level at 10 mg/kg, po qd for 14 days relative to control; type: functional; parameters: scale not given: the % may be the effect or the level left; summary of the method: as §2
[9] = test system: Syrian golden hamster; assay: Antihyperlipidemic activity in high fat-high cholesterol-fructose fed hamster assessed as decrease of serum LDL-cholesterol level at 10 mg/kg, po qd for 14 days; type: functional, organism-based; parameters: dose 10 mg/kg; conditions: Mesocricetus auratus
[10] = test system: Mus musculus; assay: Antihyperlipidemic activity in db/db mouse assessed as reduction of serum triglyceride level at 3 mg/kg, po qd for 14 days relative to control; type: functional; parameters: scale not given: the % may be the effect or the level left; summary of the method: as §2
[11] = test system: Mus musculus; assay: Antihyperglycemic activity in db/db mouse assessed as reduction of serum glucose level at 3 mg/kg, po qd for 14 days relative to control; type: functional; parameters: scale not given: the % may be the effect or the level left; summary of the method: as §2

SMILES	Emax [1]	Emax [2]	further results
CC/C(=N\OCc1sc(-c2ccc(C(F)(F)F)cc2)nc1C)c1ccc(OCC(=O)O)cc1	97.5%	41.4%	
Cc1cc(/C(=N/OCc2nc(-c3ccccc3)oc2C)C2CCCCC2)ccc1OCC(=O)O	9.7%	58.8%	
CC/C(=N\OCc1nc(-c2ccccc2)oc1C)c1ccc(OCC(=O)O)c(C)c1	56.4%	72.3%	
CC(C)(Oc1ccc(CCNC(=O)c2ccc(Cl)cc2)cc1)C(=O)O [BEZAFIBRATE]			EC50 [3]: 18900 nM; EC50 [4]: 57200 nM
CC/C(=N\OCc1nc(-c2ccc(C)cc2)oc1C)c1ccc(OCC(=O)O)cc1	68.5%	49.2%	
C/C(=N\OCc1nc(-c2ccc(C)cc2)oc1C)c1ccc(OCC(=O)O)c(C)c1	45.3%	67.6%	EC50 [5]: 150 nM; EC50 [3]: 300 nM; EC50 [4]: 400 nM
CCC/C(=N\OCc1nc(-c2ccccc2)oc1C)c1ccc(OCC(=O)O)c(C)c1	14.1%	51.7%	
CC/C(=N\OCc1sc(-c2ccc(C(F)(F)F)cc2)nc1C)c1ccc(OCC(=O)O)c(C)c1	96.4%	61.9%	EC50 [5]: 120 nM; EC50 [3]: 800 nM; EC50 [4]: 800 nM
Cc1ccc(-c2nc(CO/N=C(/c3ccc(OCC(=O)O)c(C)c3)C3CCCCC3)c(C)o2)cc1	14.1%	56.6%	
C/C(=N\OCc1nc(-c2ccc(C)cc2)oc1C)c1ccc(OCC(=O)O)cc1	51.1%	48.1%	
CCC/C(=N\OCc1sc(-c2ccc(C(F)(F)F)cc2)nc1C)c1ccc(OCC(=O)O)c(C)c1	58.7%	48.3%	
C/C(=N\OCc1nc(-c2ccccc2)oc1C)c1ccc(OCC(=O)O)cc1	58.8%	52.1%	
C/C(=N\OCc1nc(-c2ccccc2)oc1C)c1ccc(OCC(=O)O)c(C)c1	84.5%	74.5%	Activity [6]: -52.4%; Activity [7]: Active; EC50 [5]: 500 nM; Activity [8]: -59.9%; EC50 [3]: 800 nM; Activity [9]: Active; EC50 [4]: 300 nM
C/C(=N\OCc1sc(-c2ccc(C(F)(F)F)cc2)nc1C)c1ccc(OCC(=O)O)cc1	86.2%	60.6%	
Cc1cc(SCc2sc(-c3ccc(C(F)(F)F)cc3)nc2C)ccc1OCC(=O)O	76.9%		
CC/C(=N\OCc1nc(-c2ccccc2)oc1C)c1ccc(OCC(=O)O)cc1	42.5%	46.4%	
CC/C(=N\OCc1nc(-c2ccc(C)cc2)oc1C)c1ccc(OCC(=O)O)c(C)c1	72.6%	56.3%	
CCC/C(=N\OCc1nc(-c2ccc(C)cc2)oc1C)c1ccc(OCC(=O)O)c(C)c1	33.3%	46.8%	
C/C(=N\OCc1sc(-c2ccc(C(F)(F)F)cc2)nc1C)c1ccc(OCC(=O)O)c(C)c1	99.8%	90.1%	Activity [6]: -36.5%; Activity [7]: Active; EC50 [5]: 8 nM; Activity [8]: -23.2%; EC50 [3]: 10 nM; Activity [9]: Active; EC50 [4]: 6 nM
CCO[C@@H](Cc1ccc(OCCc2ccc(OS(C)(=O)=O)cc2)cc1)C(=O)O [TESAGLITAZAR]			Activity [10]: -54.4%; Activity [11]: -60.2%
Cc1cc(/C(=N/OCc2sc(-c3ccc(C(F)(F)F)cc3)nc2C)C2CCCCC2)ccc1OCC(=O)O	57.9%	98.7%	EC50 [5]: 1600 nM; EC50 [3]: 700 nM; EC50 [4]: 1000 nM
